What was measured:
[1] = Drug concentration in male albino rat thyroid gland assessed as radioactivity per gram of tissue at 20 mg/kg administered as single dose via gastric gavage measured after 6 hrs by autoradiographic analysis; format: ADME, organism-based; parameters: dose 20 mg/kg, dosed compound name [14C]Sunitinib; conditions: in vivo, po
Adrenal = assay: Drug concentration in female Lister Hooded pigmented rat adrenal assessed as radioactivity per gram of tissue at 20 mg/kg administered as single dose via gastric gavage measured after 168 hrs by autoradiographic analysis; format: ADME, organism-based; parameters: dose 20 mg/kg, dosed compound name [14C]Sunitinib; conditions: in vivo, po
Summary of the method: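 Pigmented Lister Hooded rats, 7-8 weeks old, received [14C]sunitinib L-malate by gavage at 20 mg/kg (15 mg freebase/kg, 100 µCi/kg). One rat per sex was killed by CO2 at each of 24, 72, 168 and 336 h. Carcasses were frozen in solid CO2/hexane and cut into 30 µm sagittal sections, then freeze-dried. Tissue radioactivity was quantified by whole-body autoradiography calibrated against standards by regression (LOQ 0.04–0.06 µg eq/g).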

Small intestine [2] = assay: Drug concentration in male albino rat small intestine assessed as radioactivity per gram of tissue at 20 mg/kg administered as single dose via gastric gavage measured after 72 hrs by autoradiographic analysis; format: ADME, organism-based; parameters: dose 20 mg/kg, dosed compound name [14C]Sunitinib; conditions: in vivo, po
Zone of skin [3] = assay: Drug concentration in female albino rat abdomen skin assessed as radioactivity per gram of tissue at 20 mg/kg administered as single dose via gastric gavage measured after 6 hrs by autoradiographic analysis; format: ADME, organism-based; parameters: dose 20 mg/kg, dosed compound name [14C]Sunitinib; conditions: in vivo, po
Summary of the method: (§1)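 Sprague Dawley (albino) rats, ca 7-8 weeks old, received a single gastric-gavage dose of [14C]sunitinib L-malate at 20 mg/kg (15 mg freebase/kg, 100 µCi/kg). One animal per sex killed by CO2 at 3, 6, 24, 72 and 168 h, then frozen in CO2/hexane. 30 µm sagittal sections were cut and freeze-dried. Radioactivity per gram quantified by whole-body autoradiography using regression against standards. LOQ 0.04–0.06 µg freebase equiv/g.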

Heart = assay: Drug concentration in male albino rat heart assessed as radioactivity per gram of tissue at 20 mg/kg administered as single dose via gastric gavage measured after 6 hrs by autoradiographic analysis; format: ADME, organism-based; parameters: dose 20 mg/kg, dosed compound name [14C]Sunitinib; conditions: in vivo, po
Rattus norvegicus = assay: Drug recovery in cage residue of male Sprague-Dawley rat at 15 mg/kg, po administered as single dose during 0 to 72 hrs by liquid scintillation counting; format: ADME, organism-based; parameters: dose 15 mg/kg, dosed compound name [14C]Sunitinib, route oral; conditions: in vivo
[4] = Drug concentration in female albino rat salivary gland assessed as radioactivity per gram of tissue at 20 mg/kg administered as single dose via gastric gavage measured after 6 hrs by autoradiographic analysis; format: ADME, organism-based; parameters: dose 20 mg/kg, dosed compound name [14C]Sunitinib; conditions: in vivo, po
Spleen [5] = assay: Drug concentration in male albino rat spleen assessed as radioactivity per gram of tissue at 20 mg/kg administered as single dose via gastric gavage measured after 24 hrs by autoradiographic analysis; format: ADME, organism-based; parameters: dose 20 mg/kg, dosed compound name [14C]Sunitinib; conditions: in vivo, po
[6] = Drug concentration in female albino rat uveal tract assessed as radioactivity per gram of tissue at 20 mg/kg administered as single dose via gastric gavage measured after 6 hrs by autoradiographic analysis; format: ADME, organism-based; parameters: dose 20 mg/kg, dosed compound name [14C]Sunitinib; conditions: in vivo, po
Harderian gland = assay: Drug concentration in female albino rat harderian gland assessed as radioactivity per gram of tissue at 20 mg/kg administered as single dose via gastric gavage measured after 6 hrs by autoradiographic analysis; format: ADME, organism-based; parameters: dose 20 mg/kg, dosed compound name [14C]Sunitinib; conditions: in vivo, po
Summary of the method: (§2)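 Sprague Dawley albino rats, ca 7-8 weeks old, dosed once by gastric gavage with [14C]sunitinib L-malate (15 mg freebase/kg, 100 µCi/kg). One male and one female killed by CO2 at 3, 6, 24, 72 and 168 h. Carcasses frozen in solid CO2/hexane, embedded and cut into 30 µm sagittal sections, then freeze-dried. Radioactivity quantified by whole-body autoradiography against standards by regression, background subtracted.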

Large intestine = assay: Drug concentration in male Lister Hooded pigmented rat large intestine assessed as radioactivity per gram of tissue at 20 mg/kg administered as single dose via gastric gavage measured after 24 hrs by autoradiographic analysis; format: ADME, organism-based; parameters: dose 20 mg/kg, dosed compound name [14C]Sunitinib; conditions: in vivo, po
[7] = Drug concentration in male albino rat testis assessed as radioactivity per gram of tissue at 20 mg/kg administered as single dose via gastric gavage measured after 6 hrs by autoradiographic analysis; format: ADME, organism-based; parameters: dose 20 mg/kg, dosed compound name [14C]Sunitinib; conditions: in vivo, po
[8] = Drug concentration in female albino rat lymph node assessed as radioactivity per gram of tissue at 20 mg/kg administered as single dose via gastric gavage measured after 6 hrs by autoradiographic analysis; format: ADME, organism-based; parameters: dose 20 mg/kg, dosed compound name [14C]Sunitinib; conditions: in vivo, po; summary of the method: as §2
[9] = Drug concentration in male albino rat lachrymal gland assessed as radioactivity per gram of tissue at 20 mg/kg administered as single dose via gastric gavage measured after 24 hrs by autoradiographic analysis; format: ADME, organism-based; parameters: dose 20 mg/kg, dosed compound name [14C]Sunitinib; conditions: in vivo, po
[10] = Drug concentration in male albino rat testis assessed as radioactivity per gram of tissue at 20 mg/kg administered as single dose via gastric gavage measured after 72 hrs by autoradiographic analysis; format: ADME, organism-based; parameters: dose 20 mg/kg, dosed compound name [14C]Sunitinib; conditions: in vivo, po
[11] = Drug recovery in urine of male cynomolgus monkey at 6 mg/kg, po administered as single dose during 0 to 336 hrs by liquid scintillation counting; format: ADME, organism-based, Macaca fascicularis; parameters: dose 6 mg/kg, dosed compound name [14C]Sunitinib, route oral; conditions: in vivo
Small intestine [12] = assay: Drug concentration in male albino rat small intestine assessed as radioactivity per gram of tissue at 20 mg/kg administered as single dose via gastric gavage measured after 3 hrs by autoradiographic analysis; format: ADME, organism-based; parameters: dose 20 mg/kg, dosed compound name [14C]Sunitinib; conditions: in vivo, po
Pancreas = assay: Drug concentration in male Lister Hooded pigmented rat pancreas assessed as radioactivity per gram of tissue at 20 mg/kg administered as single dose via gastric gavage measured after 24 hrs by autoradiographic analysis; format: ADME, organism-based; parameters: dose 20 mg/kg, dosed compound name [14C]Sunitinib; conditions: in vivo, po
[13] = Drug concentration in male albino rat eye assessed as radioactivity per gram of tissue at 20 mg/kg administered as single dose via gastric gavage measured after 24 hrs by autoradiographic analysis; format: ADME, organism-based; parameters: dose 20 mg/kg, dosed compound name [14C]Sunitinib; conditions: in vivo, po
Spinal cord = assay: Drug concentration in male albino rat spinal cord assessed as radioactivity per gram of tissue at 20 mg/kg administered as single dose via gastric gavage measured after 3 hrs by autoradiographic analysis; format: ADME, organism-based; parameters: dose 20 mg/kg, dosed compound name [14C]Sunitinib; conditions: in vivo, po
[14] = Drug concentration in female Lister Hooded pigmented rat uveal tract assessed as radioactivity per gram of tissue at 20 mg/kg administered as single dose via gastric gavage measured after 24 hrs by autoradiographic analysis; format: ADME, organism-based; parameters: dose 20 mg/kg, dosed compound name [14C]Sunitinib; conditions: in vivo, po
Summary of the method: (§3)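 Lister Hooded (pigmented) rats, ca 7-8 weeks old, acclimated 7 days, given [14C]sunitinib L-malate by gastric gavage at 20 mg/kg (15 mg freebase/kg, 100 µCi/kg). One male and one female killed by CO2 at 24, 72, 168 and 336 h. Carcasses frozen in solid CO2/hexane and embedded in frozen cellulose. 30 µm sagittal cryosections were freeze-dried. Tissue radioactivity measured by quantitative whole-body autoradiography against calibration standards, with background subtracted.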

Zone of skin [15] = assay: Drug concentration in female albino rat abdomen skin assessed as radioactivity per gram of tissue at 20 mg/kg administered as single dose via gastric gavage measured after 24 hrs by autoradiographic analysis; format: ADME, organism-based; parameters: dose 20 mg/kg, dosed compound name [14C]Sunitinib; conditions: in vivo, po; summary of the method: as §1
[16] = Drug concentration in male albino rat pituitary gland assessed as radioactivity per gram of tissue at 20 mg/kg administered as single dose via gastric gavage measured after 168 hrs by autoradiographic analysis; format: ADME, organism-based; parameters: dose 20 mg/kg, dosed compound name [14C]Sunitinib; conditions: in vivo, po
[17] = Drug concentration in male Lister Hooded pigmented rat salivary gland assessed as radioactivity per gram of tissue at 20 mg/kg administered as single dose via gastric gavage measured after 24 hrs by autoradiographic analysis; format: ADME, organism-based; parameters: dose 20 mg/kg, dosed compound name [14C]Sunitinib; conditions: in vivo, po
[18] = Drug concentration in female Lister Hooded pigmented rat brown fat assessed as radioactivity per gram of tissue at 20 mg/kg administered as single dose via gastric gavage measured after 24 hrs by autoradiographic analysis; format: ADME, organism-based, Brown adipose tissue; parameters: dose 20 mg/kg, dosed compound name [14C]Sunitinib; conditions: in vivo, po; summary of the method: as §3
[19] = Drug concentration in female albino rat preputial gland assessed as radioactivity per gram of tissue at 20 mg/kg administered as single dose via gastric gavage measured after 72 hrs by autoradiographic analysis; format: ADME, organism-based; parameters: dose 20 mg/kg, dosed compound name [14C]Sunitinib; conditions: in vivo, po; summary of the method: as §2
Spleen [20] = assay: Drug concentration in female albino rat spleen assessed as radioactivity per gram of tissue at 20 mg/kg administered as single dose via gastric gavage measured after 6 hrs by autoradiographic analysis; format: ADME, organism-based; parameters: dose 20 mg/kg, dosed compound name [14C]Sunitinib; conditions: in vivo, po

`CCN(CC)CCNC(=O)c1c(C)[nH]c(/[14CH]=C2\C(=O)Nc3ccc(F)cc32)c1C.O=C(O)C[C@H](O)C(=O)O` gave a Radiolabel recovery [1] of 18.76 ugequiv, a Radiolabel recovery (Adrenal) of 0.35 ugequiv and a Radiolabel recovery (Small intestine [2]) of 0.15 ugequiv. It also gave a Radiolabel recovery (Zone of skin [3]) of 4.73 ugequiv, a Radiolabel recovery (Heart) of 4.61 ugequiv and a Radiolabel recovery (Rattus norvegicus) of 1.5%. It also gave a Radiolabel recovery [4] of 23.1 ugequiv, a Radiolabel recovery (Spleen [5]) of 1.23 ugequiv and a Radiolabel recovery [6] of 4.94 ugequiv. It also gave a Radiolabel recovery (Harderian gland) of 14.12 ugequiv, a Radiolabel recovery (Large intestine) of 0.69 ugequiv and a Radiolabel recovery [7] of 0.9 ugequiv. It also gave a Radiolabel recovery [8] of 14.48 ugequiv, a Radiolabel recovery [9] of 4.7 ugequiv and a Radiolabel recovery [10] of 0.39 ugequiv. For the same compound, the Radiolabel recovery [11] was 4.8%, the Radiolabel recovery (Small intestine [12]) was 8.91 ugequiv and the Radiolabel recovery (Pancreas) was 1.23 ugequiv. It also gave a Radiolabel recovery [13] of 0.08 ugequiv, a Radiolabel recovery (Spinal cord) of 0.19 ugequiv and a Radiolabel recovery [14] of 124.52 ugequiv. The Radiolabel recovery (Zone of skin [15]) was 4.16 ugequiv, the Radiolabel recovery [16] was 0.76 ugequiv and the Radiolabel recovery [17] was 3.52 ugequiv. For the same compound, the Radiolabel recovery [18] was 0.73 ugequiv, the Radiolabel recovery [19] was 0.24 ugequiv and the Radiolabel recovery (Spleen [20]) was 27.96 ugequiv.
